Results pooled from the literature.
Compare with care: the assays were run in different laboratories.
EGFR L861Q: Epidermal growth factor receptor (EGFR, Homo sapiens, UniProt P00533, L861Q)
EGFR: Epidermal growth factor receptor (EGFR, Homo sapiens, UniProt P00533)
EGFR A750P/del747-749: Epidermal growth factor receptor (EGFR, Homo sapiens, UniProt P00533, A750P/del747-749)
EGFR G719S: Epidermal growth factor receptor (EGFR, Homo sapiens, UniProt P00533, G719S)
EGFR del752-759: Epidermal growth factor receptor (EGFR, Homo sapiens, UniProt P00533, del752-759)
EGFR T790M: Epidermal growth factor receptor (EGFR, Homo sapiens, UniProt P00533, T790M)
EGFR L858R/T790M: Epidermal growth factor receptor (EGFR, Homo sapiens, UniProt P00533, L858R/T790M)
EGFR del746-750: Epidermal growth factor receptor (EGFR, Homo sapiens, UniProt P00533, del746-750)
EGFR G719C: Epidermal growth factor receptor (EGFR, Homo sapiens, UniProt P00533, G719C)
EGFR del747-752/P753S: Epidermal growth factor receptor (EGFR, Homo sapiens, UniProt P00533, del747-752/P753S)

Structure (SMILES)	target	test	conditions	remaining binding [%]
CN(C)C(=O)Cn1cc(-c2nc(C3(c4ccc(-c5cnc(N)nc5)cc4)CC3)no2)cn1	EGFR L861Q	cell-free assay, competition with immobilised ligand	1 µM	100
c1cnn2ncc(-c3ccnc(N4CCC45COC5)n3)c2c1	EGFR	binding	1 µM	100
CNC(=O)[C@@H]1CC[C@@H](n2c(-c3ccc4cnccc4c3)nc3ccc(C(=O)NCc4cccc(C(N)=O)c4)cc32)C1	EGFR A750P/del747-749	binding, competition with immobilised ligand	1 µM	100
CC(C)(O)c1cncc(-c2nc3ccc(F)cc3n2C2CC2)c1	EGFR L861Q	cell-free assay, competition with immobilised ligand	1 µM	100
CCN1CCN(Cc2ccc(C(=O)Nc3ccc(C)c(Oc4ccc5c(c4)CC(=O)N5)c3)cc2C(F)(F)F)CC1	EGFR	binding, competition with immobilised ligand	1 µM	100
NS(=O)(=O)c1cc(NC(=O)Cc2ccccc2)ccc1Oc1cccc(Cl)c1	EGFR G719S	cell-free assay, competition with immobilised ligand	1 µM	74
N[C@H]1CCN(c2nccc(-c3cnn4ncccc34)n2)C1	EGFR G719S	binding	1 µM	93
Cc1c(NC(=O)c2cc(C(N)=O)nc3cc(F)ccc23)c(C(F)(F)F)nn1Cc1ccc(C(C)(C)C)cc1	EGFR A750P/del747-749	cell-free assay, competition with immobilised ligand	1 µM	100
O=C(Nc1c[nH]nc1C(=O)NC1CCNCC1)c1cc(F)cc(F)c1	EGFR L861Q	binding, competition with immobilised ligand	1 µM	100
CC(=O)N1CCC(c2ccc(C(=O)NC(=N)N)cc2C(F)(F)F)CC1	EGFR del752-759	cell-free assay, competition with immobilised ligand	1 µM	90
O=C(NCCCN1CCOCC1)c1ccc(Nc2ncc(Cl)c(-c3ccc(Cl)s3)n2)cc1	EGFR T790M	binding, competition with immobilised ligand	1 µM	83
COc1ncc2cc3ccccc3nc2c1C#N	EGFR del752-759	cell-free assay, competition with immobilised ligand	5 µM	96
Cc1noc([C@H]2C[C@@H](c3ccc(C(F)(F)F)cc3)CN(C(=O)N3CCS(=O)(=O)C3)C2)n1	EGFR L858R/T790M	cell-free assay, competition with immobilised ligand	1 µM	96
COc1cnc(Nc2cccc(S(N)(=O)=O)c2)nc1N1CCN(c2ccccc2)C(=O)C1	EGFR T790M	binding, competition with immobilised ligand	1 µM	92
Nc1ncc2c(n1)-c1c([nH]c3ccc(C#CC4CC4)cc13)CCCC2	EGFR G719S	binding, competition with immobilised ligand	1 µM	98
O=C(c1ccc(Nc2nccc(-c3cc4ccccc4s3)n2)cc1)N1CCC(N2CCCC2)CC1	EGFR del746-750	binding, competition with immobilised ligand	1 µM	100
CN1CCN(c2ccc(Nc3nccc(-c4ccccc4)n3)cc2C(F)(F)F)CC1	EGFR G719C	binding	10 µM	64

Structure (SMILES)	target	test	conditions	remaining binding [%]
CCOCCn1cc(C(=O)Nc2ccc(-n3nc(-c4cccnc4)cc3C(F)(F)F)cn2)ccc1=O	EGFR A750P/del747-749	cell-free assay, competition with immobilised ligand	1 µM	96
C[C@H]1CCN(c2nccc(-c3cnn4ncccc34)n2)C1	EGFR G719S	binding	1 µM	75
C[C@H](c1cccc(C#N)c1)n1cc(Cl)cc(C(N)=O)c1=N	Epidermal growth factor receptor (EGFR, Homo sapiens, UniProt P00533, L858R)	cell-free assay, competition with immobilised ligand	1 µM	86
CN1CCN(c2ccc(Nc3nccc(-c4cccc([N+](=O)[O-])c4)n3)cc2C(F)(F)F)CC1	EGFR T790M	binding	10 µM	45
O=C(NCC1CCOCC1)c1n[nH]cc1NC(=O)c1c(F)cccc1F	EGFR	binding, competition with immobilised ligand	1 µM	99
CN(CCCC(F)(F)F)c1nccc(-c2cnn3ncccc23)n1	EGFR G719C	binding	1 µM	100
Cc1cnc(Nc2ccc(C(=O)N3CCC(N4CCCC4)CC3)cc2)nc1-c1cc2ccccc2s1	EGFR del747-752/P753S	binding, competition with immobilised ligand	1 µM	100
CN(C)c1nccc(-c2cnc3ncccn23)n1	EGFR	binding	1 µM	63
O=C(c1ccc(Nc2ncc(Cl)c(-c3cc4ccccc4s3)n2)cc1)N1CCC(N2CCCC2)CC1	EGFR A750P/del747-749	binding, competition with immobilised ligand	1 µM	86
COc1cnc(Nc2cccc(S(N)(=O)=O)c2)nc1N1CCN(c2ccccc2)CC1	EGFR del747-752/P753S	binding, competition with immobilised ligand	1 µM	85
Cc1ccc(NC(=O)c2ccc(CN3CCN(C)CC3)cc2)cc1Nc1nccc(-c2cccnc2)n1	EGFR	cell-free assay, competition with immobilised ligand	10 µM	71
c1cncc(-c2cccc(Nc3nccc(NC4CCCCC4)n3)c2)c1	EGFR L861Q	binding, competition with immobilised ligand	10 µM	53
CC1CCCN1c1nccc(-c2cnn3ncccc23)n1 (stereo not drawn)	EGFR del746-750	binding	1 µM	75
O=C(NCCCN1CCOCC1)c1ccc(Nc2nccc(-c3cc4ccccc4s3)n2)cc1	EGFR del746-750	binding, competition with immobilised ligand	1 µM	100
CN(C)c1nccc(-c2cnn3ncccc23)n1	EGFR L858R/T790M	binding	1 µM	100
O=C(c1ccc(Nc2ncc(Cl)c(-c3ccc(Cl)s3)n2)cc1)N1CCC(N2CCCC2)CC1	EGFR del752-759	binding, competition with immobilised ligand	1 µM	96
